We go through 16 compounds from ChEMBL document CHEMBL3120123, “Molecular dynamics simulations and structure-based rational design lead to allosteric HCV NS5B polymerase thumb pocket 2 inhibitor with picomolar cellular replicon potency” (J Med Chem, 2014).

Data set [1] can be described thus: Permeability across apical to basolateral side in human Caco2 cells. The following applies: Caco-2, read-out: permeability. In kind it is ADME, cell-based. Summed up:
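Caco-2 monolayer permeability run with apical compartment at pH 6.0 and basolateral compartment at pH 7.4; reported in 10^-6 cm/s.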
Background: Caco-2 monolayers are a common model of the intestinal barrier.

The subject of data set [2] is Hepatitis C virus. Put plainly: Antiviral activity against HCV genotype 1b infected in human HuH7 cells assessed as inhibition of viral RNA replication after 72 hrs by luciferase reporter gene assay. The data set is classed as functional, organism-based, Hepacivirus hominis. As to conditions: Huh-7, 72 h. In a few lines: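 HCV genotype 1b subgenomic luciferase reporter replicon cells. EC50 taken from inhibition of replicon RNA replication, luciferase read-out, n ≥ 2; method as described in earlier work.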
(In a reporter assay the amount or activity of a reporter protein is the signal.)

A short description of data set [3]: Lipophilicity, log D of the compound at pH 7.4. In kind it is physicochemical. The following applies: buffer.
Data set [4] deals with Hepatitis C virus. Put plainly: Antiviral activity against HCV genotype 1b infected in human HuH7-J cells assessed as inhibition of viral RNA replication after 72 hrs by poliovirus internal ribosomal entry site incorporating luciferase reporter gene assay. The data set is classed as functional, organism-based, Hepacivirus hominis. As to conditions: Huh-7, 72 h. In a few lines:
(§1)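 Subgenomic HCV replicons (gt1a or gt1b) carrying a luciferase reporter, with the poliovirus IRES placed upstream of luciferase. EC50 is derived from inhibition of HCV RNA replication read by luciferase signal.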

A short description of data set [5]: Solubility of the compound in form of lyophilized, amorphous solid at pH 6.8 after 24 hrs by shake flask method. The data set is classed as physicochemical. As to conditions: buffer. In a few lines:
(§2)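 Lyophilized amorphous solids tested by 24 h shaking flask method; solubility given in µg/ml at pH 2 and at pH 6.8.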

Data set [6] relates to Hepatitis C virus. Put plainly: Antiviral activity against HCV genotype 1b expressing HCV genotype 2b NS5B infected in human HuH7-J cells assessed as inhibition of viral RNA replication after 72 hrs by poliovirus internal ribosomal entry site incorporating luciferase reporter gene assay. The following applies: Huh-7, 72 h. In kind it is functional, organism-based, Hepacivirus hominis. Summed up: (§3)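 Surrogate assay using chimeric gt1b subgenomic replicons that carry the NS5B polymerase gene from gt2b, 3a, 4a or 5a. Luciferase reporter sits downstream of the poliovirus IRES. EC50 is derived from inhibition of replication read by luciferase.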

The nature of data set [7]: Solubility of the compound in form of lyophilized, amorphous solid at pH 2 after 24 hrs by shake flask method. In kind it is physicochemical. The following applies: buffer. In a few lines: as §2
The subject of data set [8] is Hepatitis C virus. Put plainly: Antiviral activity against HCV genotype 1a infected in human HuH7-J cells assessed as inhibition of viral RNA replication after 72 hrs by poliovirus internal ribosomal entry site incorporating luciferase reporter gene assay. The data set is classed as functional, organism-based, Hepacivirus hominis. As to conditions: subtype 1a, Huh-7, 72 h. In a few lines: as §1

The subject of data set [9] is Hepatitis C virus. Kind of data set: Antiviral activity against HCV genotype 1b expressing HCV genotype 3a NS5B infected in human HuH7-J cells assessed as inhibition of viral RNA replication after 72 hrs by poliovirus internal ribosomal entry site incorporating luciferase reporter gene assay. In kind it is functional, organism-based, Hepacivirus hominis. The following applies: Huh-7, 72 h. In a few lines: as §3

Data set [10] has as its system Hepatitis C virus. Put plainly: Antiviral activity against HCV genotype 1b expressing HCV genotype 4a NS5B infected in human HuH7-J cells assessed as inhibition of viral RNA replication after 72 hrs by poliovirus internal ribosomal entry site incorporating luciferase reporter gene assay. In kind it is functional, organism-based, Hepacivirus hominis. As to conditions: Huh-7, 72 h. In a few lines:
as §3

Data set [11] relates to Hepatitis C virus. Put plainly: Antiviral activity against HCV genotype 1b expressing HCV genotype 6a NS5B infected in human HuH7-J cells assessed as inhibition of viral RNA replication after 72 hrs by real-time PCR analysis. In kind it is functional, organism-based, Hepacivirus hominis. As to conditions: Huh-7, 72 h. Summed up: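 Surrogate assay using a chimeric gt1b subgenomic replicon carrying the gt6a NS5B polymerase gene. Replicon RNA is quantified by RT-PCR, and EC50 is derived from inhibition of HCV RNA replication.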
For orientation: Real-time PCR tracks product formation cycle by cycle.

For data set [12], the system named is Hepatitis C virus. Put plainly: Antiviral activity against HCV genotype 1b expressing HCV genotype 5a NS5B infected in human HuH7-J cells assessed as inhibition of viral RNA replication after 72 hrs by poliovirus internal ribosomal entry site incorporating luciferase reporter gene assay. In kind it is functional, organism-based, Hepacivirus hominis. The following applies: Huh-7, 72 h. In a few lines:
as §3

≈ marks a conversion by molar mass, not a printed value. A value given as a limit tells only on which side of the number the result lay.

In the case of `O=c1ncn(Cc2c(F)cc(F)cc2F)c2ccc(Oc3ccccc3C(F)(F)F)cc12`, in data set [1], the Papp A→B was found to be 9.2 ×10⁻⁶ cm/s.
In the case of `NC(=O)c1cccc(Oc2ccc3c(c2)c(=O)ncn3Cc2c(F)cc(F)cc2F)c1C(F)(F)F`, the EC50 (as a rule, the concentration giving half of the maximal effect) with Hepatitis C virus [2] amounted to 180 nM. Besides, the Papp A→B in data set [1] is 1.9 ×10⁻⁶ cm/s.
The corresponding values for `O=C(Nc1ccccc1)c1cccc(Oc2ccc3c(c2)c(=O)ncn3Cc2c(F)cc(F)cc2F)c1C(F)(F)F` are 2.5 nM and 0.84 ×10⁻⁶ cm/s.
As for `O=C(Nc1cccnc1)c1cccc(Oc2ccc3c(c2)c(=O)ncn3Cc2c(F)cc(F)cc2F)c1C(F)(F)F`, the EC50 with Hepatitis C virus [2] is 5.7 nM. Further, the Papp A→B in data set [1] worked out at 0.26 ×10⁻⁶ cm/s.
The like results for `O=C(Nc1ccccn1)c1cccc(Oc2ccc3c(c2)c(=O)ncn3Cc2c(F)cc(F)cc2F)c1C(F)(F)F` were, in that order, 6.8 nM and 1.2 ×10⁻⁶ cm/s.
The like results for `O=c1ncn(Cc2c(F)cc(F)cc2F)c2ccc(Oc3cccc(-c4nc5ncccc5o4)c3C(F)(F)F)cc12` were, in that order, 3.3 nM and 3 ×10⁻⁶ cm/s.
Turning to `O=c1ncn(Cc2c(F)cc(F)cc2F)c2ccc(Oc3cccc(-c4ccc5[nH]ccc5c4)c3C(F)(F)F)cc12`, the logD – broadly, the decadic logarithm of the distribution of all forms, ionised or not, between an organic phase and buffer at a given pH – in data set [3] was 5.1. Moreover, the EC50 in the data set on Hepatitis C virus [4] turned out to be 0.11 nM; with Hepatitis C virus [2], 0.13 nM; in the data set on Hepatitis C virus [6] it was 15 nM; with Hepatitis C virus [8] it was 0.12 nM; with Hepatitis C virus [9] it was 80 nM; with Hepatitis C virus [10] it was 1.1 nM. For the same compound, the figures for the EC50 in the data set on Hepatitis C virus [11] and in the data set on Hepatitis C virus [12] were 11 nM and 1.3 nM, respectively. In addition, the solubility (thermodynamic) at 24 h in data set [5] and in [7] was less than 0.1 µg/mL each time. The Papp A→B in data set [1] stood at 10.5 ×10⁻⁶ cm/s.
For the compound `O=c1ncn(Cc2c(F)cc(F)cc2F)c2ccc(Oc3cccc(-c4ccc5[nH]cnc5c4)c3C(F)(F)F)cc12`, the logD in [3] was found to be 4.7. The EC50 in the data set on Hepatitis C virus [2] was found to be 0.6 nM. Besides, the solubility (thermodynamic) at 24 h in data set [5] and in data set [7] was less than 0.1 µg/mL throughout. Moreover, the Papp A→B in data set [1] was 0.4 ×10⁻⁶ cm/s.
In [3], `O=c1ncn(Cc2c(F)cc(F)cc2F)c2ccc(Oc3cccc(-c4ccc5cc[nH]c5c4)c3C(F)(F)F)cc12` came in with a logD of 5. In the data set with Hepatitis C virus [2], the EC50 was found to be 10 nM. In addition, the solubility (thermodynamic) at 24 h in data set [5] and in [7] was less than 0.1 µg/mL each time.
As to `Nc1ccc(-c2cccc(Oc3ccc4c(c3)c(=O)ncn4Cc3c(F)cc(F)cc3F)c2C(F)(F)F)cn1`, the logD in data set [3] worked out at 3.9. Further, the EC50 in the data set on Hepatitis C virus [2] amounted to 10 nM. Moreover, the thermodynamic solubility (commonly solubility found after equilibrating the solid with the medium) at 24 h in data set [5] is less than 0.1 µg/mL; in data set [7], 0.3 µg/mL (≈ 0.553 µM). In addition, in [1], the Papp A→B was 4.1 ×10⁻⁶ cm/s.
The compound `Cc1ccc(-c2cccc(Oc3ccc4c(c3)c(=O)ncn4Cc3c(F)cc(F)cc3F)c2C(F)(F)F)cn1` registered a logD in data set [3] of 4.2. Also, in the data set with Hepatitis C virus [2], the EC50 was 55 nM. In addition, the results for the thermodynamic solubility at 24 h in [5] and in data set [7] were less than 0.1 µg/mL and 180 µg/mL (≈ 332 µM), respectively.
The compound `Cc1cc(-c2cccc(Oc3ccc4c(c3)c(=O)ncn4Cc3c(F)cc(F)cc3F)c2C(F)(F)F)cnc1N` showed a logD in data set [3] greater than 4.7. For the same compound, the EC50 with Hepatitis C virus [2] came out at 6 nM. Moreover, the thermodynamic solubility at 24 h in data set [5] is less than 0.1 µg/mL; in [7], 74 µg/mL (≈ 133 µM). The Papp A→B in data set [1] amounted to 1.1 ×10⁻⁶ cm/s.
With `O=c1ncn(Cc2c(F)cc(F)cc2F)c2ccc(Oc3cccc(-c4ccccc4)c3C(F)(F)F)cc12`, in the data set on Hepatitis C virus [2], the EC50 amounted to 450 nM.
Still for that read-out and setting: in the case of `O=c1ncn(Cc2c(F)cc(F)cc2F)c2ccc(Oc3cccc(-c4ccccn4)c3C(F)(F)F)cc12` it was 310 nM; in that of `O=c1ncn(Cc2c(F)cc(F)cc2F)c2ccc(Oc3ccc(-c4nc5ncccc5o4)cc3)cc12`, 490 nM.
For the compound `O=c1ncn(Cc2c(F)cc(F)cc2F)c2ccc(Oc3ccc(-c4ccc5[nH]ccc5c4)cc3)cc12`, in data set [3], the logD was determined as 4.4. Besides, the EC50 with Hepatitis C virus [2] was 4.6 nM. The solubility (thermodynamic) at 24 h in data set [5] was 0.18 µg/mL (≈ 0.362 µM); in [7], less than 0.1 µg/mL. In addition, the Papp A→B in [1] came out at 3.5 ×10⁻⁶ cm/s.
